# Shown are actives, neighbours in structure and some others; about 1.9% of the full set was active somewhere.
# Furin inh: human furin inhibitors, primary screen, biochemical, fluorescence intensity; P09958; purified furin, fluorogenic substrate cleavage; inhibition, % at 20 µM or 30 µM; 220,000 compounds, 0.061% hits; in the data active = inhibition above about 25%
# Target sequence (P09958 108-714 limits assumed): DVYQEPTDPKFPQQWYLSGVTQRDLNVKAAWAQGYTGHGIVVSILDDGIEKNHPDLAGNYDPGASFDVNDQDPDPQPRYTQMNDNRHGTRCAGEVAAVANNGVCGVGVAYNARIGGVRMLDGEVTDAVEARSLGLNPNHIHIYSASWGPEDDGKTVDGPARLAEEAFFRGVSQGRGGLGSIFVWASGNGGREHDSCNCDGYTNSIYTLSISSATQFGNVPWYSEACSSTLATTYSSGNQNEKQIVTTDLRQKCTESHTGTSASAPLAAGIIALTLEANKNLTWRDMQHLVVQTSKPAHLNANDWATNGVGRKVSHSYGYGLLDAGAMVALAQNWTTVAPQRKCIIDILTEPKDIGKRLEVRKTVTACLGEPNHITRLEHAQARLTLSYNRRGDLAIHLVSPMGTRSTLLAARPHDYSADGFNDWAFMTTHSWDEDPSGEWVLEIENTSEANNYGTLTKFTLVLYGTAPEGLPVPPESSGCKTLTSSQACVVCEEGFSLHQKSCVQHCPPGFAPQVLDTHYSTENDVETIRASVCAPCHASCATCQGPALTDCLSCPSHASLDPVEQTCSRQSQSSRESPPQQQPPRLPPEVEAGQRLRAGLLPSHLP
# Autophagy HCS: autophagy modulators in MEF cells, primary screen, imaging, high-content, MEF GFP-LC3; MEF GFP-LC3 puncta imaging; test concentration mostly 10 µM; calls only at 10 µM (by protocol); 190,000 compounds, 0.98% hits;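 active = percentage of spot-positive cells more than 3 SD above its plate mean, without a fluorescence outlier flag or 80% toxicity; inconclusive = no clear call, values can overlap the other calls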;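 also: spot-positive cell cutoff set from DMSO-treated cells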
# Ins promoter up: insulin promoter activators in MIN6 cells, imaging, high-content screening, mouse beta cells. MIN6 insulin promoter-GFP reporter; hits give high values. z-score at 5 µM. 190,000 compounds, 0.3% hits. AID 1625, 2009;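 active = z-score above 3 at 5 µM with at least 500 cells counted in the well; inconclusive = wells under 500 cells, flagged as cytotoxic or low count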
# MT stabilize HCS: microtubule stabilizers in HeLa cells, primary screen, imaging, high-content imaging | 200,000 compounds, 0.83% hits | % tubulin-high responders, % at 10 µM | HeLa tubulin immunostaining HCS, 24 h; share of cells brighter than vehicle mean+2SD | AID 2205, 2009;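 active = plate Z-score above 3 for both tubulin-high and condensed-nucleus cell shares, with cell loss under 80%, at 10 µM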;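 also: anti alpha tubulin signal scored within the nucleus-defined area of each cell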
# HSV replic up: enhancers of HSV replication in host cells, fold increase, host cell viability; HSV replication augmentation in cells; maximum fold increase; 220,000 compounds, 0.005% hits; AID 1956, 2009; in the data active = maximum fold increase above about 1.5; inconclusive = no clear call, values can overlap the other calls; tested in PC3 cells
# b-catenin transl: modulators of beta-catenin nuclear translocation, primary screen, imaging, HeLa cells, immunofluorescence, high-content; nuclear translocation activity, % at 5 µM; 190,000 compounds, 0.3% hits;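 active = nuclear translocation activity above 50% at 5 µM, with a well cell count of 50 or more; inconclusive = wells under 50 cells across six images, flagged as toxic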;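 also: per-cell ratio of nuclear to cytoplasmic median beta-catenin stain intensity; plate controls were DMSO negative control for no effect and GSK-3 inhibitor IX positive control for full effect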
#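 test system = HeLa cells, endogenous beta-catenin | dosing = single 5 µM dose plus 0.02–20 µM confirmation series | times = compound treatment 24 h, 37°C, 5% CO2 | technique = beta-catenin immunofluorescence imaging with DAPI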
# Active calls of the source: *; i = inactive; ? = inconclusive; nt = not tested or not shown; + = active, no number.
SMILES,Furin inh,Autophagy HCS,Ins promoter up,MT stabilize HCS,HSV replic up,b-catenin transl
CCOC(=O)c1cc2c(ccn2-c2ccc(F)cc2)n1CC(=O)N(CC)CC,-2,i,-0.26,2,i,1
CC1CCN(CC(=O)Nc2cccc(Cl)c2)CC1,-29,i,0.82,5,i,-5
CSc1ccccc1C(=O)N1CCN(c2cccc(Cl)c2)CC1,-32,i,0.14,21*,i,40
C=CCN(C(=O)c1ccccc1)c1ccc(OC)cc1,-16,i,0.29,43*,i,17
Cc1nn(-c2ccc(F)cc2)c(N)c1C1(O)C(=O)Nc2ccccc21 (centres undefined),-13,i,0.28,4,i,0
c1ccc(-c2ccc(C3=Nn4c(nnc4-c4cc(-c5ccccc5)n[nH]4)SC3)cc2)cc1,-1,i,-1.4,4,i,0
CCOc1ccc(N(CC(=O)Nc2ccccc2C)S(=O)(=O)c2c(C)noc2C)cc1,-10,i,1.3,15*,i,68*
Cc1cc(C)cc(Nc2nc(-c3ccc(S(=O)(=O)N4CCCC4)cc3)cs2)c1,-13,i,-0.44,19*,i,0
CCN(CC)CCn1c2ccccc2c2cnc(N)c(C#N)c21,-21,+,-0.33,3,i,-2
N#CC1=C(N)Oc2ccc3ccccc3c2C1c1cccnc1 (centres undefined),-19,i,-0.33,16*,i,-2
Cc1ccc2cc(C#N)c(SCc3nnc(-c4ccccc4[N+](=O)[O-])o3)nc2c1,-14,+,-0.06,8,i,0
Cc1ccc(-c2nnc(-c3ccc(NC(=O)Cc4cccs4)cc3)o2)cc1,-19,+,-0.85,6,i,-2
C=CCc1ccc(OCCOCCNCCOC)c(OC)c1,-17,i,-0.48,4,i,-2
CN(C)c1ccc(/C=C/c2ccc3ccccc3n2)cc1,6,nt,7.3*,nt,?,-5
COCC(=O)n1nc(-c2ccccc2)nc1NCc1cccs1,-19,i,-0.01,2,i,-5
Cc1ccc2nc(C)cc(Nc3ccc([N+](=O)[O-])cc3)c2c1,4,+,-1.4,5,i,0
COc1ccc(OCC(O)CNC(=O)Nc2ccc(C(C)(C)C)cc2)cc1 (centres undefined),-16,nt,-0.02,nt,i,1
CCC1CCCCN1c1nc2c(C=O)c(C)nn2c2ccccc12 (centres undefined),-9,i,-0.22,2,i,-5
CN(C)/C=C/C(=O)c1cccc([N+](=O)[O-])c1,-2,+,0.63,2,i,-2
CC1C(=O)CCCCCCCCCC2C1(N1CCOCC1)CS2(=O)=O (centres undefined),-31,i,-0.06,3,i,2
CCCCC(=O)Nc1nc(C)c(-c2csc(Nc3ccccc3OC)n2)s1,-17,i,-1.8,33,i,8
COc1cc(/C=N/N(C)C)ccc1OC(=O)c1cccs1,-7,i,0.6,4,i,-2
C=CCOc1c(Cl)cc(CNc2ccc(C)c(Cl)c2)cc1OC,-9,i,-1.3,18*,i,146*
O=C(Nc1ccc(N2CCOCC2)c(Cl)c1)c1ccc([N+](=O)[O-])o1,-9,i,1.6,6,i,1
COc1ccc(CCNc2nc3ccccc3n3nnnc23)cc1OC,-15,i,-0.7,8,i,nt
SMILES,Furin inh,Autophagy HCS,Ins promoter up,MT stabilize HCS,HSV replic up,b-catenin transl
CCCCn1cnc2c(cnn2-c2ccc(F)cc2)c1=O,-10,i,nt,5,i,nt
c1ccc2nc(N3CCN(Cc4ccc5c(c4)OCO5)CC3)cnc2c1,-8,i,-0.65,6,i,1
CCOC(=O)N/N=C/c1cc(C)n(-c2cccc3ccccc23)c1C,-9,i,-0.33,21*,i,9
Cc1nn(-c2ccccc2C(=O)O)c(=O)c2ccccc12,-18,i,0.21,2,i,2
COc1ccc(NC(=O)N(Cc2cc3ccc(OC)cc3[nH]c2=O)CC2CCCO2)cc1 (centres undefined),-10,i,0,13*,i,1
O=C(O)c1cc(C(F)(F)F)nc2c(C(F)(F)F)cccc12,-18,i,0.2,5,i,-2
